According to ChEMBL document CHEMBL4325889, “Natural products hybrids: 3,5,4'-Trimethoxystilbene-5,6,7-trimethoxyflavone chimeric analogs as potential cytotoxic agents against diverse human cancer cells” (Eur J Med Chem, 2019):

Tests used:
Assay type in all cases: functional
SR = test: Growth inhibition of human SR cells at 10 uM after 48 hrs by SRB assay relative to control; conditions: read-out: GI
Outline: (§1)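 NCI screen against its human cancer cell line panel by the standard NCI protocol, SRB protein stain. Single dose of 10 μM. Percent growth inhibition versus control; values above 100% mean the cell population fell below the starting number. Each value is the mean of duplicates.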

SK-MEL-2 = test: Growth inhibition of human SK-MEL-2 cells at 10 uM after 48 hrs by SRB assay relative to control; conditions: SK-MEL-2, 48 h, read-out: GI
Outline: (§2)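 Screened at the National Cancer Institute by the standard NCI protocol using the sulforhodamine B assay, which measures cellular protein. Single dose of 10 µM. Result is percent growth inhibition; values above 100% mean cell number fell below the initial population. Values are the average of duplicates.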

UACC-62 = test: Growth inhibition of human UACC62 cells at 10 uM after 48 hrs by SRB assay relative to control; conditions: UACC-62, 48 h, read-out: GI; outline: as §1
LOX IMVI = test: Growth inhibition of human LOXIMVI cells at 10 uM after 48 hrs by SRB assay relative to control; conditions: read-out: GI; outline: as §2
CAKI-1 = test: Growth inhibition of human Caki1 cells at 10 uM after 48 hrs by SRB assay relative to control; conditions: CAKI-1, 48 h, read-out: GI; outline: as §2
OVCAR-3 = test: Growth inhibition of human OVCAR3 cells at 10 uM after 48 hrs by SRB assay relative to control; conditions: OVCAR-3, 48 h, read-out: GI; outline: as §2
COLO 205 = test: Growth inhibition of human COLO205 cells at 10 uM after 48 hrs by SRB assay relative to control; conditions: COLO 205, 48 h, read-out: GI; outline: as §2
SF-268 = test: Growth inhibition of human SF268 cells at 10 uM after 48 hrs by SRB assay relative to control; conditions: SF-268, 48 h, read-out: GI; outline: as §2
A549 = test: Growth inhibition of human A549 cells at 10 uM after 48 hrs by SRB assay relative to control; conditions: A549, 48 h, read-out: GI; outline: as §2
NCI/ADR-RES = test: Growth inhibition of human NCI/ADR-RES cells at 10 uM after 48 hrs by SRB assay relative to control; conditions: read-out: GI; outline: as §2
UACC-257 = test: Growth inhibition of human UACC257 cells at 10 uM after 48 hrs by SRB assay relative to control; conditions: UACC-257, 48 h, read-out: GI; outline: as §1
U-251 = test: Growth inhibition of human U251 cells at 10 uM after 48 hrs by SRB assay relative to control; conditions: U-251, 48 h, read-out: GI; outline: as §1
OVCAR-4 = test: Growth inhibition of human OVCAR4 cells at 10 uM after 48 hrs by SRB assay relative to control; conditions: OVCAR-4, 48 h, read-out: GI; outline: as §2
MCF7 = test: Growth inhibition of human MCF7 cells at 10 uM after 48 hrs by SRB assay relative to control; conditions: MCF7, 48 h, read-out: GI; outline: as §2
KM12 = test: Growth inhibition of human KM12 cells at 10 uM after 48 hrs by SRB assay relative to control; conditions: KM12, 48 h, read-out: GI; outline: as §2
Hs-578T = test: Growth inhibition of human Hs 578T cells at 10 uM after 48 hrs by SRB assay relative to control; conditions: read-out: GI; outline: as §2
HCC 2998 = test: Growth inhibition of human HCC2998 cells at 10 uM after 48 hrs by SRB assay relative to control; conditions: HCC 2998, 48 h, read-out: GI; outline: as §2
HCT-116 = test: Growth inhibition of human HCT116 cells at 10 uM after 48 hrs by SRB assay relative to control; conditions: HCT-116, 48 h, read-out: GI; outline: as §2
UO-31 = test: Growth inhibition of human UO31 cells at 10 uM after 48 hrs by SRB assay relative to control; conditions: UO-31, 48 h, read-out: GI; outline: as §1
NCI-H322M = test: Growth inhibition of human NCI-H322M cells at 10 uM after 48 hrs by SRB assay relative to control; conditions: read-out: GI; outline: as §2
HOP-92 = test: Growth inhibition of human HOP92 cells at 10 uM after 48 hrs by SRB assay relative to control; conditions: HOP-92, 48 h, read-out: GI; outline: as §2

| SMILES | inhibition of growth at 10 µM (SR) | inhibition of growth at 10 µM (SK-MEL-2) | inhibition of growth at 10 µM (UACC-62) | inhibition of growth at 10 µM (LOX IMVI) | inhibition of growth at 10 µM (CAKI-1) | inhibition of growth at 10 µM (OVCAR-3) | inhibition of growth at 10 µM (COLO 205) | inhibition of growth at 10 µM (SF-268) | inhibition of growth at 10 µM (A549) | inhibition of growth at 10 µM (NCI/ADR-RES) | inhibition of growth at 10 µM (UACC-257) | inhibition of growth at 10 µM (U-251) | inhibition of growth at 10 µM (OVCAR-4) | inhibition of growth at 10 µM (MCF7) | inhibition of growth at 10 µM (KM12) | inhibition of growth at 10 µM (Hs-578T) | inhibition of growth at 10 µM (HCC 2998) | inhibition of growth at 10 µM (HCT-116) | inhibition of growth at 10 µM (UO-31) | inhibition of growth at 10 µM (NCI-H322M) | also measured |
| --- | --- | --- | --- | --- | --- | --- | --- | --- | --- | --- | --- | --- | --- | --- | --- | --- | --- | --- | --- | --- | --- |
| COc1ccccc1C(=O)Nc1cccc(-c2cc(=O)c3c(O)c(OC)c(OC)cc3o2)c1 | 16.5% | 0.56% | 30.2% | 4.4% | 9.48% | -14.6% | -7.03% | 8.58% | 22.1% | 5.26% | 31.9% | 33.1% | -5.24% | -1.88% | 5.13% | 11.4% | -9.63% | 11.7% | 15.2% | 8.64% | inhibition of growth at 10 µM (HOP-92): 5.45% |
| COc1cc2oc(-c3cccc(C(=O)Nc4ccccc4)c3)cc(=O)c2c(OC)c1OC | 35.9% | 15.4% | 29.8% | 33% | 4.59% | 12.3% | 2.76% | 16.7% | 16.7% | 18.2% | 5.48% | 9.89% | 1.91% | 7.49% | 24.3% | 8% | 1.29% | 18.3% | 35.6% | 17.7% | inhibition of growth at 10 µM (HOP-92): 29.2% |
| COc1ccc(NC(=O)c2cccc(-c3cc(=O)c4c(O)c(OC)c(OC)cc4o3)c2)cc1 | 19.2% | 16.6% | 18.9% | 20.2% | 6.41% | 49.4% | 2.39% | 45.4% | 18.7% | 14.7% | 20.8% | 26.8% | 2.54% | 6.72% | -3.03% | 43.9% | -1.16% | 29.5% | 6.6% | 0.54% | inhibition of growth at 10 µM (HOP-92): 76.4% |
| COc1cc2oc(-c3cccc(NC(=O)c4ccccc4)c3)cc(=O)c2c(OC)c1OC | 68.4% | 23.2% | 33.2% | 38.3% | 12.8% | 15.8% | 15.6% | 27.7% | 31.1% | 25.5% | 0.33% | 16.3% | 18.3% | 22.7% | 35.6% | 2.76% | 12.2% | 32.3% | 49% | 16.2% | inhibition of growth at 10 µM (HOP-92): 52.4% |
| COc1cccc(NC(=O)c2cccc(-c3cc(=O)c4c(O)c(OC)c(OC)cc4o3)c2)c1 | 47.7% | 2.64% | 44.4% | 36.8% | 32.4% | 10.6% | 24.3% | 22.9% | 26.6% | 25.8% | 8.74% | 23.9% | 48% | 13.2% | 35.5% | 45.5% | -3.54% | 30.7% | 41.7% | 12.9% | inhibition of growth at 10 µM (HOP-92): 33.6% |
